How the values were obtained:
[1] = (§1) Diuretic activity was determined expressed as volume of urine excreted in mL was reported at a dose of 100 mg/Kg; type: ADME; conditions: in vivo
In short: (§2)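 Male SH rats (Okamoto strain), 16 weeks old, dosed orally by gavage with compound dispersed in 3% starch in normal saline at 2 mL/kg. Oral normal saline load, then individual metabolism cages; 0-5 h urine collected, Na+ and K+ measured by flame photometry. Rats redosed at 24 h without the saline load. MABP and HR taken by femoral arterial puncture under local anesthetic 4 h after the second dose.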

Rattus norvegicus [2] = assay: Antihypertensive activity in SH rats, and mean arterial blood pressure was reported at a dose of 100 mg/Kg; type: functional, Artery; in short: as §2
Rattus norvegicus [3] = assay: Diuretic activity was determined in SH rats expressed as K(+) (potassium) excreted in milli equivalents was reported for a duration of 5 hours after administration of a dose of 100 mg/Kg; type: ADME, organism-based, Urine; conditions: in vivo; in short: as §2
[4] = Diuretic activity was determined expressed as Na+(sodium) excreted in milli equivalents was reported for a duration of 5 hours after administration of a dose of 100 mg/Kg; type: ADME, Urine; conditions: in vivo; in short: as §2
Rattus norvegicus [5] = assay: Antihypertensive activity determined as heart rate in SH rats, was reported at a dose of 100 mg/Kg; type: functional; in short: as §2
Rattus norvegicus [6] = assay: Antihypertensive activity in SH rats, and mean arterial blood pressure was reported at a dose of 25 mg/Kg; type: functional, Artery; in short: as §2
[7] = Diuretic activity was determined expressed as Na+(sodium) excreted in milli equivalents was reported for a duration of 5 hours after administration of a dose of 25 mg/Kg; type: ADME, Urine; conditions: in vivo; in short: as §2
Rattus norvegicus [8] = assay: Diuretic activity was determined in SH rats expressed as K(+) (potassium) excreted in milli equivalents was reported for a duration of 5 hours after administration of a dose of 25 mg/Kg.; type: ADME, organism-based, Urine; conditions: in vivo; in short: as §2
Rattus norvegicus [9] = assay: Antihypertensive activity determined as heart rate in SH rats, was reported at a dose of 25 mg/Kg; type: functional; in short: as §2
[10] = Diuretic activity was determined expressed as volume of urine excreted in mL was reported at a dose of 25 mg/Kg; type: ADME; conditions: in vivo; in short: as §2
Rattus norvegicus [11] = assay: Diuretic activity was determined in SH rats expressed as K(+) (potassium) excreted in milli equivalents was reported for a duration of 5 hours after administration of a dose of 100 mg/Kg.; type: ADME, organism-based, Urine; conditions: in vivo; in short: as §2
Rattus norvegicus [12] = assay: as §1; type: ADME, organism-based; conditions: in vivo; in short: as §2
Rattus norvegicus [13] = assay: Diuretic activity was determined in SH rats expressed as K(+) (potassium) excreted in milli euivalents was reported for a duration of 5 hours after administration of a dose of 100 mg/Kg.; conditions: in vivo

SMILES	Diuretic activity [1] [mL]	MABP (Rattus norvegicus [2]) [mmHg]	Diuretic activity (Rattus norvegicus [3]) [m equiv]	Diuretic activity [4] [m equiv]	HR (Rattus norvegicus [5]) [beats min-1]	MABP (Rattus norvegicus [6]) [mmHg]	Diuretic activity [7] [m equiv]	Diuretic activity (Rattus norvegicus [8]) [m equiv]	HR (Rattus norvegicus [9]) [beats min-1]	Diuretic activity [10] [mL]	Diuretic activity (Rattus norvegicus [11]) [m equiv]	Diuretic activity (Rattus norvegicus [12]) [mL]	Diuretic activity (Rattus norvegicus [13]) [m equiv]
COc1ccc(CNc2cc(Cl)c(/N=C/N(C)C)c(Cl)c2)cc1F	16.8	113	0.43	1.15	320								
CN(C)/C=N/c1c(Cl)cc(NCc2cc(Cl)cc(Cl)c2)cc1Cl						139	1.34	0.42	290	13.8			
CN(C)/C=N/c1c(Cl)cc(NCc2cccc(C(F)(F)F)c2)cc1Cl	21.3	165		2.04	420						0.5		
CCN(CC)c1ccc(CNc2cc(Cl)c(/N=C/N(C)C)c(Cl)c2)cc1						153	2.02	0.71	400	21.3			
CN(C)/C=N/c1c(Cl)cc(NCc2ccccc2O)cc1Cl	12.3	150		0.72	340						0.68		
CC(=O)Nc1ccc(CNc2cc(Cl)c(/N=C/N(C)C)c(Cl)c2)cc1		150		0.66	340						0.62	9.5	
COc1ccc(CNc2cc(Cl)c(/N=C/N(C)C)c(Cl)c2)cc1OC	8.3	133	0.37	0.47	410								
CN(C)/C=N/c1c(Cl)cc(NCc2cccc(F)c2)cc1Cl	25	120		1.93	290						0.59		
CN(C)/C=N/c1c(Cl)cc(NCc2ccc(N(C)C)cc2F)cc1Cl						155	2.26	0.71	400	23.5			
CN(C)/C=N/c1c(Cl)cc(NCc2cccc(Br)c2)cc1Cl	19.3	120		1.9	350								0.48
COc1cc(CNc2cc(Cl)c(/N=C/N(C)C)c(Cl)c2)cc(OC)c1OC	17.5	138	0.57	1.4	360								
Clc1cccc(Cl)c1NC1=NCCN1 [CLONIDINE]	16.4	102			180	113			220				0.16
CN(C)/C=N/c1c(Cl)cc(NCc2ccc(N(C)C)c(Br)c2)cc1Cl						173	1.18	0.77	420	14			
NS(=O)(=O)c1cc2c(cc1Cl)NCNS2(=O)=O [HYDROCHLOROTHIAZIDE]	13.2	153		1.63	436						0.65		
CN(C)/C=N/c1c(Cl)cc(NCc2ccc(N(C)C)cc2Br)cc1Cl						115	1.86	0.45	280	19.3			
CN(C)/C=N/c1c(Cl)cc(NCc2ccc(N(C)C)cc2)cc1Cl						171	0.55	0.39	450	5.5			
CN(C)/C=N/c1c(Cl)cc(NCc2ccc(-c3ccccc3)cc2)cc1Cl	7.3	143		0.46	400						0.5		

— ChEMBL document CHEMBL1122545, “N2-(4-Substituted-2,6-dichlorophenyl)-N1,N1-dimethylformamidines as antihypertensive and diuretic agents” (J Med Chem, 1984)
